Test system: MS2 coat protein
Assay: apparent Kd, MS2 coat protein; higher = weaker binding; RNA-MaP array; FMN 200 µM where present
Summary of the method: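 In 100 mM Tris-HCl pH 7.5, 80 mM KCl, 4 mM MgCl2, BSA, DTT, yeast tRNA and Tween-20, SNAP-549-labelled MS2 coat protein was titrated from 0.7 or 1.5 nM, doubling to 3 µM, over designs transcribed by stalled E. coli RNA polymerase on Illumina sequencing-chip clusters. This was done first without ligand, then with ligand held constant. After green signal was normalised to red-channel RNA signal and control-cluster median Fmax, the apparent Kd was taken as the median of filtered per-cluster binding-curve fits.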

[1] = designed as: OFF switch for flavin mononucleotide, no ligand
[2] = ligand present: flavin mononucleotide, designed as: OFF switch for flavin mononucleotide
[3] = designed as: ON switch for flavin mononucleotide, no ligand
[4] = ligand present: flavin mononucleotide, designed as: ON switch for flavin mononucleotide

Sequence | apparent Kd [1] [µM] | apparent Kd [2] [µM] | apparent Kd [3] [µM] | apparent Kd [4] [µM]
UUUUAACAUGAGGAUCACCCAUGUGAGGAUAUCGUUUUUUUUAUUAAUAUUAAUAAAACGAGAAGGCACAUUUU | 0.149 | 0.149 | – | –
AAUAAUCAGUAAGGAUAUACUAGCGAUUAGCUUGUAGAAGGUACAGUCUUAUGUAUAACAAAUUAACAUGAGGAUCACCCAUGU | – | – | 0.00919 | 0.00765
GUAUUUGAAGUAAGGAUAUGCCUCUGGAAACGGAGGUAGAAGGUACAUGAGGAUCACCCAUGUUUCUCUUUUGG | 0.016 | 0.0233 | – | –
CCGGCGUCAGGAUAUCCAAUAUAUGACAUGAGGAUCACCCAUGUUUCCACUCGUACCUCCGGAGAAGGGACGAAUA | 0.0281 | 0.0245 | – | –
CAGGUAGCUACAGGAUAUACACAGCUCAGUAAACUGAGCAAAAGAUCUACAUGAGGAUCACCCAUGUAGAAGGGUAGCUGCCUG | 0.0171 | 0.0182 | – | –
GUUUAGUGAGGAUAUGUGGCUUCGAUCGUGAGAUCGAGGCUACAGAAGGCACAUGAGGAUCACCCAUGUUCCUG | 0.016 | 0.0643 | – | –
CCUAGAUAGGGAGGAUAUCACAACCAUCCCGGCGAUCCAACUACAUGAGGAUCACCCAUGUGGUGUGAGAAGGCCCAGUAAUAG | 0.143 | 0.0786 | – | –
GGAUCUUGGGUCAGGAUAUGCUGGUAUUUUUGCCAGCAGAAGGGACAUGAGGAUCACCCAUGUUCUUGGUUUUG | 0.0106 | 0.0139 | – | –
GCAAUGCCUGACAUGAGGAUCACCCAUGUUAGAUUGUUAUGUCAGGAUAUUGUCUAGAAACUAGACAAGAAGGGAUGCAUUGCU | – | – | 0.313 | 0.0251
CCAGAGAUAUGAGGAUAUCGAGUGGAAUACACUCGAGAAGGCAUGUGAAAACAUGAGGAUCACCCAUGUAUGAUCUACUCUGGA | – | – | 0.0522 | 0.0244
AGCGAACAUGAGGAUCACCCAUGUGAAAAACAUAGAGGAUAUGUCGCAUGCGUGUAAAAGACAGAAGGCUAUCGCG | – | – | 0.0716 | 0.0339
GUGUGCAGAGGAUAUACAGAGGAAAAGAAGAAAGAAGAGGGACAUGAGGAUCACCCAUGUAGAAGGCUGAGUGU | 0.0339 | 0.0352 | – | –
AUAAAACAUGAGGAUCACCCAUGUGAGGAUAUGCUAAAAUAAAAUAAAAUAAAAUAAUGCAGAAGGCACAAAUA | 0.0597 | 0.0746 | – | –
GGAUAGGUCAGAGGAUAUACGUGCUAGAGAUACUAGCAAAAUUUCCUCACAUGAGGAUCACCCAUGUAGAAGGCUGUCCUAUCG | 0.0124 | 0.278 | – | –
UGGACUGGGCAGAAGGGACAUGAGGAUCACCCAUGUCUUGGGCUACUUCAGUCAGGAUAUGCCCAUUGAAUAUCCGAGCAUCAA | 0.0137 | 0.0774 | – | –
UGUGCUAUGUAGAAGGCAGAUCUGAUUCAGAUCUGAGGAUAUACAUGAGGAUCACCCAUGUUAUGCACCAGCACGAGAGUGCAC | 0.00789 | 0.0171 | – | –
CAUUAAUUGAUUAUUGUAUUUUUACAGGAUAUGUUACAUGAGGAUCACCCAUGUUUAUAUGGGAGACAGAAGGGUAUUUAUAGA | 0.355 | 0.193 | – | –
GUACCUUAUGAGAAGGCGAUCAUUAAACAUGAUCGAGGAUAUCAUGUAAACAUGAGGAUCACCCAUGUAUGGGUAUUAUGGUAC | – | – | 0.0667 | 0.0193
AUACAUGAGGAUCACCCAUGUUACAUGGCCUUGAUAGAUCGUAGAAGGAUGUUAUUAUUAAUUUCAUAGGAUAUACUAUUUAGU | 0.0951 | 0.0729 | – | –
GCAUGGUAUGAGAAGGCAUAUUUAAUCUAACAACAUGUUUACAUGAGGAUCACCCAUGUUACCAAUGAGGAUAUCAUACCGUGC | 0.00731 | 0.00728 | – | –
UGUUGUAUUACAGGAUAUCUAUUAGGUUUAUUUAGAGAAGGGUAUUCACAUGAGGAUCACCCAUGUAUAUACGAGGAAGUUGUG | – | – | 0.0562 | 0.0633
ACUAAUAGAGGAUAUACAGUUUAUUACAUGAGGAUCACCCAUGUUCUUCAAUGUAUAUAAGUAGAAGGCUAUGGAA | 0.0433 | 0.187 | – | –
UGACUCGGAGGAUAUACAUGAGGAUCACCCAUGUUUACUUGCCGCCGAGUAACCUGGUGUAGAAGGUCGAGUGU | 0.0172 | 0.0137 | – | –
GUGUGCUGAGGAUAUACAGAGGAAGAUAAUACAAUAUAAGUACAUGAGGAUCACCCAUGUAGAAGGCAGAGUGU | 0.0282 | 0.0264 | – | –
AACUGACAUGAGGAUCACCCAUGUCAGGAUAUGACUUCAAAAUAAAAAUAAAAUGAUGUCAGAAGGGACAUGAA | 0.0134 | 0.012 | – | –
AUCAGCUCGUCAGGAUAUACGUCACUGCGUCAGCAGUGUAGUAAGAUCACAUGAGGAUCACCCAUGUAGAAGGGACGAGCUGAU | 0.00555 | 0.012 | – | –
GCCAGUUAUGUAGGAUAUGCGAAGCGAGCCUGAGCAGAAGGACAUGAGGAUCACCCAUGUAUUGCGGUUUGAGUACUGAUCGCU | 0.0279 | 0.107 | – | –
GGUUAUUGCAAGGAUAUGCUUUUUUUUGAAAUUGCAGAAGGUGCAACAUGAGGAUCACCCAUGUUGGAUGGGUU | 0.166 | 0.125 | – | –

Sequence | apparent Kd [1] [µM] | apparent Kd [2] [µM] | apparent Kd [3] [µM] | apparent Kd [4] [µM]
UGUAUGGACAGAGGAUAUACAGAUAGGAUCUACUAUCAAACAAUCCUGACAUGAGGAUCACCCAUGUAGAAGGCUGUCCAUACU | 0.0238 | 0.0914 | – | –
CACGUACAUGAGGAUCACCCAUGUUAGGAUAUGCCGGGUUAGAGCCAACUAAAAACCCGUAGAAGGGACGAAAC | 0.0231 | 0.0253 | – | –
AUAUAUAGUGUGAGGAUAUGCUGGUCCUUGGAUCAGCAGAAGGCACAUGAGGAUCACCCAUGUAGUUUAUUUUG | 0.0175 | 0.077 | – | –
CUUUCGUGAGGAUAUGAGGCUUCGAUCGUGAGAUCGAGGCUACAGAAGGCACAUGAGGAUCACCCAUGUUCCUC | 0.0309 | 0.392 | – | –
AGUUUACAUGAGGAUCACCCAUGUGAGGAUAUGGUUUCGCUGGCCGUAGCCAGUGGAACCAGAAGGCGCGUGAU | 0.0876 | 0.164 | – | –
UUCGCUAAGGUGUAGCGAGACAUGCAAGAAGGGUGAAGAACAUGAGGAUCACCCAUGUAAUCCUUACAGGAUAUUGAUUGACGA | – | – | 0.307 | 0.181
UGAUCUUACAUGAGGAUCACCCAUGUAGGCCUGUAACUAACCAGAAGGCACGUAGAGUAAAACAGUGAGGAUAUGGAUGACGUA | – | – | 0.0225 | 0.00935
GGUUGUCAUAGUCAUCCUUUACGUACAUGAGGAUCACCCAUGUAGGAUAUGCUACUCAAAGAGUAGCAGAAGGGCGUGUGUCUU | 0.0231 | 0.0255 | – | –
UUAUAUAGUGUGAGGAUAUGCUGGUCCUUGGAUCAGCAGAAGGCACAUGAGGAUCACCCAUGUAGUUUAUUUUA | 0.029 | 0.129 | – | –
GCAAUGUGAUAAGGAUAUCCAAUGGCAUCCCUAGGAGAAGGUAUCACAUGAGGAUCACCCAUGUGAAGGACGGGUUAUCGCAAA | – | 0.211 | – | –
UAUAAUUAGUAGAAGGACGGAGAGUAAGAAGUCGUAGGAUAUACAUAAGACAUGAGGAUCACCCAUGUGUGUAUGUUGGGUAGG | 0.00676 | 0.0067 | – | –
UAUAUAUAGUAAGGAUAUGUAUCUAUUUUAUAAACAGAAGGUACUGACAUGAGGAUCACCCAUGUUUUAGUGUGGGCAUGUAGA | 0.0922 | 0.114 | – | –
UUAAAUCAUGUAGGAUAUGCAUGGCGAAGCUACGCAGAAGGACAUGAGGAUCACCCAUGUUAUAGCUACCCAGAACGGUGGCAA | 0.0755 | 0.267 | – | –
CCUUUGAAGAUCCAAAAUUUCGACAUGAGGAUCACCCAUGUGCAGGAUAUCGUGCCAGUGAUGUACGAGAAGGGCAGACUCUGC | 0.132 | 0.158 | – | –
GUAGCACAAGUUAACAUGAGGAUCACCCAUGUCAGAAGACAUGAGGAUAUGGAUGUGAAGAUAAUCCAGAAGGCAUAAUGCUAA | – | – | 0.774 | 0.131
GUGGCACAUGAGGAUCACCCAUGUCAGGAUAUCGUGUGUUUUUUUUCGGCCGCGCGCGCGAGAAGGGACGUCUU | 0.149 | 0.12 | – | –
GUAGCAUACGGAGGAUAUUCAUACCGGAAACGGACAUGAGGAUCACCCAUGUGGCGAAAGCCAUGGGAGAAGGCCGUAUGCUAC | – | – | 0.318 | 0.149
UUCAAGGAAGGAUAUCUCGGCCCGGACAUGAGGAUCACCCAUGUUGUUUUUAGAUUCGUGAGAGAAGGUCUUAUAU | 0.0388 | 0.0265 | – | –
AAGAAGUCAGGAUAUGCUGCUCGUCACUUGCGUGAUGAGUAGCAGAAGGGACAUGAGGAUCACCCAUGUAAAGG | 0.164 | 0.356 | – | –
GGCGGAGACGUUAACAUGAGGAUCACCCAUGUCGAAGGAGAUGAGGAUAUCGUAUACGAUGUAUAUGAGAAGGCAUGGUCUGCC | – | – | 0.0328 | 0.0113
ACCUCACAUGAGGAUCACCCAUGUUAGGAUAUCUCGAUGCUCCGCGGGCGGGAGCAUCAGAGAAGGAACGUGCA | 0.0201 | 0.0218 | – | –
AAUAACAGAGGAUAUACUGUUUUAUGUGUUUAUUGUUUUGAACAUGAGGAUCACCCAUGUAGAAGGCUGAGUAA | 0.0278 | 0.0282 | – | –
UAUCGGGUGCGACUCGCAAGAGGGACAGAAGGCCAUCGACAUGAGGAUCACCCAUGUAACGAAAUGGAGGAUAUGUCUGGUCGA | – | – | 0.0275 | 0.00565
GGAUCCAACACAGGAUAUGCUGGACCUUGUCCAGCAGAAGGGUGAAGAACAUGAGGAUCACCCAUGUGGAUCCAUAUAUUUAAU | – | – | 0.24 | 0.0146
UGUGUCAUCGAGAAGGCCUCAACAUGAGGAUCACCCAUGUUGUAAUAUGGGAGGAUAUCGAUGAUACAGCUACGUUUCGUAGCC | – | – | 0.0184 | 0.00567
ACAUGAGGAUCACCCAUGUGAUGAUCUCCCAUGUCAUAUUUCAGAAGGCUCGCGUGUUUGAUGAGAGAGGAUAUGGAAUAUGCG | 0.208 | 0.152 | – | –
UUGGACUACGUAGGAUAUGUAGGAUAUUCCUACAUGAGGAUCACCCAUGUUAGCAUGGAAGAAGGACAGAAGGACGUGGUCCAU | – | – | 1.36 | 0.0158

From the EternaBench riboswitch data
